Assay outcomes: PubChem BioAssay, several laboratories
An excerpt weighted towards active compounds, which were near 4.8% of everything screened.
NR3A LBD binder: modulators (binders) of human NR3A ligand-binding domain | NR3A LBD differential scanning fluorimetry, Tm shift; 0% = protein alone, 100% = glycine-bound protein | Tm shift relative to glycine control, % at 25 µM | 340,000 tested, 2.5% active | AID 1259313;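 active = melting temperature shift of at least 10% of the positive control shift, at one fixed dose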
UCH37 DUB inh: blocks the human deubiquitinase UCH37. Q9Y5K5. 330,000 tested, 0.33% active. inhibition, % (test concentration not listed). purified proteasome/UCH37, Ub-AMC cleavage fluorescence. AID 588478;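 active = mean inhibition over replicate wells above about 20%, limit read from the data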;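 note: 0% = compound-free wells with enzyme and 100% = wells lacking proteasome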
Target sequence (Q9Y5K5 whole entry, looked up): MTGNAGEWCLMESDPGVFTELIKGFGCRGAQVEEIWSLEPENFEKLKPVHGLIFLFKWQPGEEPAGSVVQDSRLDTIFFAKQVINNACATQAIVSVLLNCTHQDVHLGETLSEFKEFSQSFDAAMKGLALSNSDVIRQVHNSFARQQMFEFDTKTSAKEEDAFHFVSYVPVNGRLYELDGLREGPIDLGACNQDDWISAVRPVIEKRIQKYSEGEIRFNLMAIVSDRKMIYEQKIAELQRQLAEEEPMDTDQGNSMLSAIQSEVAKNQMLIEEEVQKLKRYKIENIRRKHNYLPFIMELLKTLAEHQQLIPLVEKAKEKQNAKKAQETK
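Signal – fluorescence, ex 355 nm, em 460 nm · System – Proteasome-bound UCH37 · Input – 0.15 nM proteasome as dispensed · Timing – 30 min preincubation with enzyme, 25 min cleavage at room temperature · Read-out basis – percent inhibition of cleavage signal versus uninhibited and no-proteasome wells · Medium – Tris-HCl pH 7.4 with ATP-MgCl2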
PAFAH1B3 FP inh: inhibitors of human PAFAH1B3; Q15102; recombinant PAFAH1B3, FP-rhodamine probe, fluorescence polarization; inhibition, % at 3.39 µM; 340,000 tested, 0.28% active;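 active = inhibition above the screen-wide average of all tested compounds plus 3 SD, cut at about 25% in these data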;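 note: 0% = enzyme with DMSO only and 100% = wells lacking PAFAH1B3 protein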
Target sequence (Q15102 whole entry, looked up): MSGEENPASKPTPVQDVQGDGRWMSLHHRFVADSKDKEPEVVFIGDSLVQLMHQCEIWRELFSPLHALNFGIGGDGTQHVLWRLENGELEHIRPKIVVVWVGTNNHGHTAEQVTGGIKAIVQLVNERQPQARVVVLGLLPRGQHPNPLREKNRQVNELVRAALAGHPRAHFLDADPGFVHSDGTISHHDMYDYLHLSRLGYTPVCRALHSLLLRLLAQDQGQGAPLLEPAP
PAFAH1B2 inh: PAFAH1B2 (human) inhibition | inhibition, % at 3.39 µM | P68402 | recombinant PAFAH1B2, FP-rhodamine activity probe, fluorescence polarization | 340,000 tested, 1.2% active;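 active = inhibition above the mean of all tested compounds plus 3 SD, cut at about 24% in these data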;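 note: 0% = enzyme with DMSO and 100% = wells lacking PAFAH1B2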
PAFAH2 inh: PAFAH2 (human) inhibition. Q99487. recombinant PAFAH2, FP-rhodamine activity probe, fluorescence polarization. inhibition, % at 3.39 µM. 340,000 tested, 0.99% active;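 active = inhibition above the mean over all tested compounds plus 3 SD, cut at about 30% in these data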;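 note: inhibitors block probe labeling of enzyme so polarization drops; 0% = enzyme with DMSO and 100% = wells lacking PAFAH2 protein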
pPAFAH inh: inhibitors of human plasma PAF acetylhydrolase (pPAFAH) | 330,000 tested, 1.5% active | recombinant pPAFAH, FP-rhodamine probe fluorescence polarization | inhibition, % at 3.39 µM;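 active = inhibition above the mean inhibition across the screen plus 3 SD, cut at about 25% in these data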;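 note: inhibitors block binding of the rhodamine activity-based probe so polarization drops; 0% = enzyme with DMSO and 100% = wells lacking pPAFAH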
Starred values were filed as active, the others as inactive; / = not tested or not shown.

SMILES | NR3A LBD binder | UCH37 DUB inh | PAFAH1B3 FP inh | PAFAH1B2 inh | PAFAH2 inh | pPAFAH inh
CCc1cc(C(=O)N=Nc2c(O)[nH]c3ccc([N+](=O)[O-])cc23)c2ccccc2n1 | 6 | 11 | 8 | -2 | 1 | 33*
COc1ccccc1NC(=O)c1ccc(NC(=O)COC(=O)CC(NC(=O)c2ccccc2Cl)c2ccccc2)cc1 (centres undefined) | -31 | 6 | -4 | -9 | -7 | 6
CC1CCc2sc(C(=O)N3CCN(c4ncccn4)CC3)cc2C1 (centres undefined) | -1 | 0 | -7 | 0 | 5 | 28*
CC(C)c1ccc(C=NNC(=O)CN(c2cccc(Cl)c2Cl)S(C)(=O)=O)cc1 | / | 2 | / | / | / | /
Cc1ccc(S(=O)(=O)Nc2ccc(NC(=O)c3ccc(F)cc3)cc2)cc1 | -1 | 1 | 6 | 4 | 1 | 30*
Cc1cc(=O)[nH]c(N=C(N)Nc2ccc(Oc3ccccc3)cc2)n1 | / | 0 | / | / | / | /
Cc1ccc(S(=O)(=O)NN=Cc2cn(CC(N)=O)c3ccccc23)cc1 | / | 2 | / | / | / | /
O=C(O)c1ccccc1NS(=O)(=O)c1ccc(N/N=C/c2cccc(O)c2O)c([N+](=O)[O-])c1 | 32* | / | 48* | 44* | 63* | /
O=C(C(Cl)Cl)N1CCN(Cc2ccccc2)CC1 | -1 | 2 | 4 | 2 | 1 | 0
CCOC(=O)c1ccc(NC(=S)N2CCSC2c2ccc(OC)cc2)cc1 (centres undefined) | 8 | 2 | 3 | -2 | -4 | -6
COc1ccc(NS(=O)(=O)c2cc([N+](=O)[O-])ccc2N/N=C/c2c(C)[nH]c3ccccc23)cc1 | 28* | 11 | 5 | 2 | -10 | /
O=[N+]([O-])c1ccc(O)c(/C=N/Nc2nc3ccccc3[nH]2)c1 | 7 | / | 16 | 35* | -1 | 12
CCNC(=O)COC(=O)c1sccc1C | -5 | 2 | 4 | 4 | 6 | 3
O=c1oc2ccc(Cl)cc2cc1-c1ccccc1 | 14* | -31 | -6 | 0 | -4 | -5
Sc1oc(-c2ccccc2)cc1C=Nc1ccccc1 | 14* | -40 | 3 | 10 | 11 | 14
CS(=O)(=O)NC1c2cccc3cccc(c23)C1Sc1nncn1/N=C/c1ccco1 (centres undefined) | 20* | / | 7 | 3 | 8 | 3
CC[n+]1c(C=C2C=C(C)OC(C)=C2)sc2ccccc21 | -3 | 23* | 10 | 4 | 1 | /
CCCC(=O)Nc1ccc(Br)cn1 | 0 | -2 | 3 | -4 | -4 | 5
O=c1c(=Cc2ccccc2)sc2nnc(-c3cccs3)n12 | / | 3 | / | / | / | /
CCCc1nnc(NS(=O)(=O)c2ccc(OC)cc2)s1 | 10* | / | 6 | 5 | 3 | 4
COc1cc(/C=C2\SC(=Nc3ccccc3)NC2=O)cc(Cl)c1O | 12* | 9 | -5 | 2 | -6 | 20
COc1ccc(CC(=O)NN=Cc2ccc(-c3ccc(F)cc3)o2)cc1OC | / | 2 | / | / | / | /
CC(CS(=O)(=O)c1ccc(Cl)cc1)=NNC(N)=S | / | 0 | / | / | / | /
COc1ccc(NC(=O)Nc2cccc3c2O[C@H](CN(C)C(=O)Nc2ccccc2)[C@@H](C)CN([C@H](C)CO)C3=O)cc1 | 1 | -3 | 8 | 4 | -2 | 0
CCOC(=O)c1ccc(N2C(=O)c3n[nH]c(-c4ccco4)c3C2c2cccc([N+](=O)[O-])c2)cc1 (centres undefined) | 24* | 2 | -22 | -7 | -19 | 0
SMILES | NR3A LBD binder | UCH37 DUB inh | PAFAH1B3 FP inh | PAFAH1B2 inh | PAFAH2 inh | pPAFAH inh
COc1cc([C@H]2OC[C@H]3[C@@H]2CO[C@@H]3c2ccc(O[C@H]3O[C@H](CO)[C@@H](O)[C@H](O)[C@H]3O)c(OC)c2)ccc1O[C@@H]1O[C@H](CO)[C@@H](O)[C@H](O)[C@H]1O | 16* | 1 | 18 | 0 | -4 | -2
CC[n+]1c(/C=C2\Sc3ccccc3N2C)ccc2cccc(C)c21 | -3 | 24* | 3 | 4 | 2 | /
Nc1nnnn1N=C/C=C/c1ccccc1 | / | 4 | / | / | / | /
O=S(=O)(c1ccc(Cl)cc1)N1CCCCCC1 | 2 | 1 | -3 | 1 | 3 | 5
O=C(COC(=O)/C=C/c1ccc([N+](=O)[O-])cc1)Nc1ccc(F)cc1 | -1 | 0 | 3 | -3 | 17 | 13
Cc1ccc(S(=O)(=O)Nc2c(O)c3ccccc3oc2=O)cc1 | 3 | 4 | -4 | 2 | 6 | -3
Nc1ccccc1N=Cc1ccc(-c2cccc(Cl)c2)o1 | 22* | -107 | 2 | 5 | 2 | -5
C[C@@H]1C(c2cccc(Cl)c2)=NN(c2ccc(Br)cc2)[C@H]1C(=O)N1CCOC1=O | 21* | / | 6 | 3 | -2 | 10
Cn1nccc1C(=O)Oc1ccc(C=NNC(=O)c2ccccc2O)cc1 | / | -2 | / | / | / | /
CC(C)NC(=O)N(C)C[C@H]1Oc2ccc(NS(=O)(=O)c3ccc(Cl)cc3)cc2CC(=O)N([C@@H](C)CO)C[C@@H]1C | 1 | 4 | 5 | 12 | 4 | 8
O=C(O)c1[nH]c2ccccc2c1C(c1c(F)cccc1Cl)c1c(C(=O)O)[nH]c2ccccc12 | 3 | 4 | 2 | 49* | 11 | 7
COc1ccc(C=CC(=O)c2cc(O)ccc2O)cc1 | 32* | 4 | 7 | 5 | 0 | /
O=C(NN=Cc1cn(-c2cccs2)nc1-c1ccccc1)c1ccccc1O | / | -118 | / | / | / | /
COc1ccc2c(c1)CC/C(=C\Nc1ccc3c(c1)OCO3)C2=O | 2 | 1 | 5 | 4 | 8 | 25*
O=C(COC(=O)Cc1ccc(Cl)cc1)NCc1ccc2c(c1)OCO2 | 3 | -2 | 7 | 7 | -4 | /
CC1CC(NC(=O)CCn2c(=O)oc3ccccc32)CC(C)(C)C1 (centres undefined) | -2 | 2 | 7 | 38* | 44* | 3
Cc1ccc([N+](=O)[O-])cc1N(CC(=O)NC1CCCC1)S(C)(=O)=O | -1 | 2 | 3 | 2 | -1 | -9
COCC(=O)NN=C(C)CC(=O)Nc1ccccc1C(N)=O | / | -2 | / | / | / | /
O=C(CNC(=O)c1cccc(Br)c1)N/N=C/c1cc(Br)cc(Br)c1O | 17* | / | 7 | 31* | 11 | 13
C/C(=N\NC(=O)c1ccccc1O)c1ccc(NC(=O)c2ccccc2)cc1 | 11* | / | 1 | 0 | -4 | /
CC(=NN=C1SCC(=O)N1c1ccccc1)c1ccc(C)cc1 | / | 2 | / | / | / | /
CCOC(=O)c1c(CC(C)C)csc1N=CC1C(=O)CCCC1=O | / | -90 | / | / | / | /
Clc1cccc(Cl)c1CNc1ccc(N2CCCC2)cc1 | -2 | 1 | / | / | / | 27*
Cc1ccc(SCc2ccc(C(=O)Nc3cccc([N+](=O)[O-])c3)cc2)cc1 | / | 5 | 4 | 5 | 0 | 1
